These results are taken from ChEMBL document CHEMBL1137287, “Peptidyl-urea based inhibitors of soluble epoxide hydrolases” (Bioorg Med Chem Lett, 2006).

What all share (assay type): ADME, organism-based, Canis lupus familiaris
Common to all, as to parameters: dose 0.3 mg/kg, route oral

A short description of data set [1]: Plasma concentration in dog at 0.3 mg/kg, po after 180 min. In outline: (§1)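 Dogs given oral dose of 0.3 mg/kg per inhibitor, three different inhibitors per dog per experiment, formulated at 6 mg/mL in triglycerides (tristearate, 6 mL). AUC estimated from plasma concentration (nM) versus time (min) plot.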
The nature of data set [2]: Plasma concentration in dog at 0.3 mg/kg, po after 60 min. Summed up:
as §1

The nature of data set [3]: Plasma concentration in dog at 0.3 mg/kg, po after 240 min. Summed up:
as §1

Data set [4] is described as follows: Plasma concentration in dog at 0.3 mg/kg, po after 15 min. In outline:
as §1

Data set [5] is described as follows: Plasma concentration in dog at 0.3 mg/kg, po after 30 min. In outline: as §1
Data set [6] in a line: Plasma concentration in dog at 0.3 mg/kg, po after 120 min. Summed up:
as §1

The nature of data set [7]: Plasma concentration in dog at 0.3 mg/kg, po after 300 min. Summed up: as §1
Data set [8] can be described thus: Plasma concentration in dog at 0.3 mg/kg, po after 480 min. Summed up:
as §1

The nature of data set [9]: Plasma concentration in dog at 0.3 mg/kg, po after 360 min. Summed up: as §1

Regarding `O=C(O)CCCCCCCCCCCNC(=O)NC12CC3CC(CC(C3)C1)C2`, in data set [1], the concentration at 3 h was determined as 13.4 nM. This molecule also had a concentration at 1 h in [2] of 30.7 nM. The same molecule came in with a concentration at 4 h in data set [3] of 6.12 nM. Moreover, the concentration at 0.25 h in data set [4] turned out to be 6.97 nM. In addition, the concentration at 0.5 h in [5] was 20.4 nM. In [6], this molecule displayed a concentration at 2 h of 26.3 nM. In data set [7], this molecule returned a concentration at 5 h of 1.61 nM. This molecule registered a concentration at 8 h in data set [8] of 0.86 nM. In data set [9], the concentration at 6 h came out at 1.17 nM.
